According to PMC4738094 (Bioorganic & medicinal chemistry, 2015):
“Also recorded” adds a separate entry of the source.

Columns and labels:
[1] = system: Neuro-2A neuroblastoma cells; experiment: MTT cell viability assay under Aβ-induced cytotoxicity; assay type: cell-based, Murine; details: Neuro-2A cells exposed to Aβ
How it was run: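 Neuro-2A cells grown in DMEM with 10% FBS and penicillin-streptomycin at 37°C, 5% CO2. Cells briefly trypsinised, seeded at 2,000–4,000 cells/mL, and rested 6 h. Aβ25–35 (from 833 µM solution), test compound (from 250 µM solution) and MTT were added together for 6 h. Extraction buffer (acetic acid/SDS in DMF/water, pH 4.7) was then added, with 6 h shaking in the dark at 37°C. A570 was expressed relative to an Aβ-free control.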

[2] = ref [74]; cited from earlier work
XO = details: cited from earlier work

| Compound | protection of cells against Aβ/ROS-induced stress (in words) [1] | further results |
| --- | --- | --- |
| O=C(/C=C/c1cccc(O)c1)c1ccc(O)cc1O [Compound 10, (E)-1-(2,4-dihydroxyphenyl)-3-(3-hydroxyphenyl)prop-2-en-1-one] | poor rescue compound | – |
| O=C(/C=C/c1ccc(O)c(O)c1)c1ccc(O)c(O)c1O [Compound 18, (E)-3-(3,4-dihydroxyphenyl)-1-(2,3,4-trihydroxyphenyl)prop-2-en-1-one] | best level of protection | – |
| Oc1ccccc1O [catechol] | – | standard reduction potential [2]: 530 mV |
| O=C(/C=C/c1ccc(O)c(O)c1O)c1ccc(O)c(O)c1 [Compound 19, (E)-1-(3,4-dihydroxyphenyl)-3-(2,3,4-trihydroxyphenyl)prop-2-en-1-one] | increased cell viability at a modest but noticeable level | – |
| O=C(/C=C/c1ccc(O)c(O)c1)c1cccc(O)c1 [Compound 8, (E)-3-(3,4-dihydroxyphenyl)-1-(3-hydroxyphenyl)prop-2-en-1-one] | only modest protection | – |
| O=C(/C=C/c1ccc(O)c(O)c1)c1c(O)cccc1O [Compound 11, (E)-1-(2,6-dihydroxyphenyl)-3-(3,4-dihydroxyphenyl)prop-2-en-1-one] | increased cell viability at a modest but noticeable level | – |
| O=C(/C=C/c1cc(O)ccc1O)c1ccc(O)c(O)c1 [Compound 17, (E)-3-(2,5-dihydroxyphenyl)-1-(3,4-dihydroxyphenyl)prop-2-en-1-one] | best level of protection | – |
| O=C(/C=C/c1ccc(O)c(O)c1)c1ccc(O)cc1O [Compound 15, (E)-1-(2,4-dihydroxyphenyl)-3-(3,4-dihydroxyphenyl)prop-2-en-1-one] | best level of protection | – |
| O=C(/C=C/c1ccc(O)c(O)c1)c1ccc(O)c(O)c1 [Compound 13, (E)-1,3-bis(3,4-dihydroxyphenyl)prop-2-en-1-one] | increased cell viability at a modest but noticeable level | – |
| O=C(/C=C/c1cccc(O)c1O)c1ccc(O)c(O)c1 [Compound 16, (E)-3-(2,3-dihydroxyphenyl)-1-(3,4-dihydroxyphenyl)prop-2-en-1-one] | increased cell viability at a modest but noticeable level | – |
| Oc1cccc(O)c1 [resorcinol] | – | standard reduction potential [2]: 720 mV |
| O=C(/C=C/c1ccc(O)c(O)c1)c1ccc(O)cc1 [Compound 9, (E)-3-(3,4-dihydroxyphenyl)-1-(4-hydroxyphenyl)prop-2-en-1-one] | increased cell viability at a modest but noticeable level | – |
| Oc1ccc(O)cc1 [hydroquinone] | – | standard reduction potential [2]: 459 mV |
| O=C(/C=C/c1ccc(O)c(O)c1)c1cc(O)ccc1O [Compound 12, (E)-1-(2,5-dihydroxyphenyl)-3-(3,4-dihydroxyphenyl)prop-2-en-1-one] | good rescue properties; also recorded: increased cell viability at a modest but noticeable level | – |
| O=C(/C=C/c1ccc(O)c(O)c1O)c1ccc(O)c(O)c1O [Compound 20, (E)-1,3-bis(2,3,4-trihydroxyphenyl)prop-2-en-1-one] | best level of protection | – |
| Oc1ncnc2[nH]ncc12 [Allopurinol] | – | IC50 (XO; read-out: IC50 (XO inhibition), ref [6]): 0.2 to 50 µM |
| Cc1nc(-c2ccc(OCC(C)C)c(C#N)c2)sc1C(=O)O [febuxostat] | – | potency (XO inhibition) (XO; ref [16]): subnanomolar range |
| O=C(/C=C/c1ccc(O)c(O)c1)c1cc(O)cc(O)c1 [Compound 14, (E)-3-(3,4-dihydroxyphenyl)-1-(3,5-dihydroxyphenyl)prop-2-en-1-one] | increased cell viability at a modest but noticeable level | – |
